Measurements: ChEMBL document CHEMBL4270668, “Design, Synthesis, Molecular Dynamics Simulation, and Functional Evaluation of a Novel Series of 26RFa Peptide Analogues Containing a Mono- or Polyalkyl Guanidino Arginine Derivative” (J Med Chem, 2018)
Starred links: 1 amine or outer side, 2 acyl side, 3 side chain; linkers in the order of their positions; H or OH if unused. Non-standard residues stand in square brackets, D forms with d. Residues, ends and D or L forms follow the SMILES beside them. X25 = C/N=C(/NCCCC[C@H](N[*:1])C(=O)[*:2])N(C)C; X14 = CCN(CC)C(=N)NCCCC[C@H](N[*:1])C(=O)[*:2]; X16 = CC(C)CNC(=N)NCCC[C@H](N[*:1])C(=O)[*:2]; X18 = C/N=C(/NCC[C@H](N[*:1])C(=O)[*:2])N(C)C; X24 = N=C(NCCCC[C@H](N[*:1])C(=O)[*:2])N1CCC1; X17 = CC(C)CNC(=N)NCC[C@H](N[*:1])C(=O)[*:2]; X19 = C/N=C(\NC)NCCCC[C@H](N[*:1])C(=O)[*:2]; X21 = CCN(C)C(=N)NCCC[C@H](N[*:1])C(=O)[*:2]; X13 = C/N=C(\NC)NCC[C@H](N[*:1])C(=O)[*:2]; X20 = CCNC(=N)NCCCC[C@H](N[*:1])C(=O)[*:2]; X23 = CN(C)C(=N)NCC[C@H](N[*:1])C(=O)[*:2]; X22 = CCCNC(=N)NCC[C@H](N[*:1])C(=O)[*:2]; X15 = CCNC(=N)NCC[C@H](N[*:1])C(=O)[*:2]; Arg(Me) = CNC(=N)NCCC[C@H](N)C(=O)O; hArg = N=C(N)NCCCC[C@H](N)C(=O)O

Assays:
[1] = molecular target: T1, Pyroglutamylated RF-amide peptide receptor (Homo sapiens, UniProt Q96P65); test: Antagonist activity at human QRFPR expressed in CHO cells co-expressing Galpha16 assessed as inhibition of 26RFa-induced Ca2+ mobilization preincubated for 15 mins followed by agonist addition measured after 3 mins by Fluo-4 AM-based scanning fluorometery; format: functional, cell-based
T1 sequence (Q96P65 whole entry): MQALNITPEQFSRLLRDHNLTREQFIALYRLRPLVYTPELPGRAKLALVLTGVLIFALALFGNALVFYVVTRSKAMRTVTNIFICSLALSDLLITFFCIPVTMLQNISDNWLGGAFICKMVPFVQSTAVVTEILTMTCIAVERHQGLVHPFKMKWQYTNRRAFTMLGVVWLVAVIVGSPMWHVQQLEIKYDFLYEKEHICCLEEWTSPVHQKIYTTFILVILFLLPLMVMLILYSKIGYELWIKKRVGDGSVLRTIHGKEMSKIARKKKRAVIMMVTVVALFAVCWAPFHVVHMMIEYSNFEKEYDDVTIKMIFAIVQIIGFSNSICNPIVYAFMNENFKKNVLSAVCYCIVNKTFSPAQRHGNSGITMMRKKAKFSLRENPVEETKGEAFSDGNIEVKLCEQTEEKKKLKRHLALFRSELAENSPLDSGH
Method in brief: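 CHO-Gα16-hQRFPR cells loaded 1 h with 2 µM Fluo-4 AM, then incubated 15 min with graded compound. A 10^-7 M final 26RFa pulse was given during recording. Background subtracted, baseline normalized to 100%, peak fluorescence taken per concentration. IC50 from sigmoidal variable-slope fits, ≥3 experiments in triplicate. Maximal effect at 10^-4 M expressed as % inhibition of the 26RFa (10^-7 M) response.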

[2] = molecular target: T1, Pyroglutamylated RF-amide peptide receptor; test: Agonist activity at human QRFPR expressed in CHO cells co-expressing Galpha16 assessed as increase Ca2+ mobilization after 3 mins by Fluo-4 AM-based scanning fluorometery; format: functional, cell-based
Method in brief: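 CHO-Gα16 cells stably expressing human QRFPR, seeded at 40,000 cells/well 24 h ahead. Loaded 1 h with 2 µM Fluo-4 AM plus 0.01% pluronic acid, washed, then 30 min in HBSS with 2.5 mM probenecid and 5 mM HEPES. Compounds added at final 10^-11 to 10^-5 M; fluorescence recorded 3 min on a scanning fluorometer. EC50 from sigmoidal variable-slope fits, ≥3 experiments in triplicate.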

C/N=C(\NC)NCC[C@H](NC(=O)[C@H](Cc1ccccc1)NC(=O)[C@H](CO)NC(=O)[C@H](Cc1ccccc1)NC(=O)CNC(=O)CN)C(=O)N[C@@H](Cc1ccccc1)C(N)=O (H-GGFSF[X13]F-NH2)
IC50 [1]: > 100 µM
EC50 [2]: > 100 µM

CCN(CC)C(=N)NCCCC[C@H](NC(=O)[C@H](Cc1ccccc1)NC(=O)[C@H](CO)NC(=O)[C@H](Cc1ccccc1)NC(=O)CNC(=O)CN)C(=O)N[C@@H](Cc1ccccc1)C(N)=O (H-GGFSF[X14]F-NH2)
IC50 [1]: > 100 µM
EC50 [2]: > 100 µM

CCNC(=N)NCC[C@H](NC(=O)[C@H](Cc1ccccc1)NC(=O)[C@H](CO)NC(=O)[C@H](Cc1ccccc1)NC(=O)CNC(=O)CN)C(=O)N[C@@H](Cc1ccccc1)C(N)=O (H-GGFSF[X15]F-NH2)
IC50 [1]: > 100 µM
EC50 [2]: > 100 µM

CC(C)CNC(=N)NCCC[C@H](NC(=O)[C@H](Cc1ccccc1)NC(=O)[C@H](CO)NC(=O)[C@H](Cc1ccccc1)NC(=O)CNC(=O)CN)C(=O)N[C@@H](Cc1ccccc1)C(N)=O (H-GGFSF[X16]F-NH2)
EC50 [2]: 1.5 µM

CC(C)CNC(=N)NCC[C@H](NC(=O)[C@H](Cc1ccccc1)NC(=O)[C@H](CO)NC(=O)[C@H](Cc1ccccc1)NC(=O)CNC(=O)CN)C(=O)N[C@@H](Cc1ccccc1)C(N)=O (H-GGFSF[X17]F-NH2)
IC50 [1]: > 100 µM
EC50 [2]: > 100 µM

C/N=C(/NCC[C@H](NC(=O)[C@H](Cc1ccccc1)NC(=O)[C@H](CO)NC(=O)[C@H](Cc1ccccc1)NC(=O)CNC(=O)CN)C(=O)N[C@@H](Cc1ccccc1)C(N)=O)N(C)C (H-GGFSF[X18]F-NH2)
IC50 [1]: > 100 µM
EC50 [2]: > 100 µM

C/N=C(\NC)NCCCC[C@H](NC(=O)[C@H](Cc1ccccc1)NC(=O)[C@H](CO)NC(=O)[C@H](Cc1ccccc1)NC(=O)CNC(=O)CN)C(=O)N[C@@H](Cc1ccccc1)C(N)=O (H-GGFSF[X19]F-NH2)
IC50 [1]: > 100 µM
EC50 [2]: > 100 µM

CCNC(=N)NCCCC[C@H](NC(=O)[C@H](Cc1ccccc1)NC(=O)[C@H](CO)NC(=O)[C@H](Cc1ccccc1)NC(=O)CNC(=O)CN)C(=O)N[C@@H](Cc1ccccc1)C(N)=O (H-GGFSF[X20]F-NH2)
IC50 [1]: > 100 µM
EC50 [2]: > 100 µM

CCN(C)C(=N)NCCC[C@H](NC(=O)[C@H](Cc1ccccc1)NC(=O)[C@H](CO)NC(=O)[C@H](Cc1ccccc1)NC(=O)CNC(=O)CN)C(=O)N[C@@H](Cc1ccccc1)C(N)=O (H-GGFSF[X21]F-NH2)
IC50 [1]: > 100 µM
EC50 [2]: > 100 µM

CCCNC(=N)NCC[C@H](NC(=O)[C@H](Cc1ccccc1)NC(=O)[C@H](CO)NC(=O)[C@H](Cc1ccccc1)NC(=O)CNC(=O)CN)C(=O)N[C@@H](Cc1ccccc1)C(N)=O (H-GGFSF[X22]F-NH2)
IC50 [1]: > 100 µM
EC50 [2]: > 100 µM

CN(C)C(=N)NCC[C@H](NC(=O)[C@H](Cc1ccccc1)NC(=O)[C@H](CO)NC(=O)[C@H](Cc1ccccc1)NC(=O)CNC(=O)CN)C(=O)N[C@@H](Cc1ccccc1)C(N)=O (H-GGFSF[X23]F-NH2)
IC50 [1]: > 100 µM
EC50 [2]: > 100 µM

N=C(NCCCC[C@H](NC(=O)[C@H](Cc1ccccc1)NC(=O)[C@H](CO)NC(=O)[C@H](Cc1ccccc1)NC(=O)CNC(=O)CN)C(=O)N[C@@H](Cc1ccccc1)C(N)=O)N1CCC1 (H-GGFSF[X24]F-NH2)
IC50 [1]: > 100 µM
EC50 [2]: > 100 µM

C/N=C(/NCCCC[C@H](NC(=O)[C@H](Cc1ccccc1)NC(=O)[C@H](CO)NC(=O)[C@H](Cc1ccccc1)NC(=O)CNC(=O)CN)C(=O)N[C@@H](Cc1ccccc1)C(N)=O)N(C)C (H-GGFSF[X25]F-NH2)
IC50 [1]: > 100 µM
EC50 [2]: > 100 µM

N=C(N)NCCCC[C@H](NC(=O)[C@H](Cc1ccccc1)NC(=O)[C@H](CO)NC(=O)[C@H](Cc1ccccc1)NC(=O)CNC(=O)CN)C(=O)N[C@@H](Cc1ccccc1)C(N)=O (H-GGFSF[hArg]F-NH2)
EC50 [2]: 1.91 µM

CNC(=N)NCCC[C@H](NC(=O)[C@H](Cc1ccccc1)NC(=O)[C@H](CO)NC(=O)[C@H](Cc1ccccc1)NC(=O)CNC(=O)CNC(=O)[C@H](CCCCN)NC(=O)[C@H](CCCCN)NC(=O)[C@H](CCCNC(=N)N)NC(=O)[C@H](CO)NC(=O)[C@H](Cc1ccc(O)cc1)NC(=O)CNC(=O)[C@H](CC(N)=O)NC(=O)[C@H](CC(C)C)NC(=O)[C@H](CCC(=O)O)NC(=O)[C@H](CCC(=O)O)NC(=O)[C@H](C)NC(=O)[C@H](CC(C)C)NC(=O)[C@H](CC(N)=O)NC(=O)CNC(=O)[C@H](CC(C)C)NC(=O)[C@@H]1CCCN1C(=O)CNC(=O)[C@H](CO)NC(=O)[C@@H](N)[C@@H](C)O)C(=O)N[C@@H](Cc1ccccc1)C(N)=O (H-TSGPLGNLAEELNGYSRKKGGFSF[Arg(Me)]F-NH2)
EC50 [2]: 0.0069 µM

H-GGFSFRF-NH2
EC50 [2]: 1.64 µM
